This note sets out measurements from ChEMBL document CHEMBL1123863, “1-[[[5-(substituted phenyl)-2-oxazolyl]methylene]amino]-2,4- imidazolidinediones, a new class of skeletal muscle relaxants” (1987).

One assay concerns Rattus norvegicus. In words: Inhibition of gastrocnemius twitch tension after a cumulative dose of 36.6 mg/kg iv in rats. In kind it is functional. The settings on record: for inhibition in vivo at 36.6 mg/kg: Rattus norvegicus, Gastrocnemius, iv. A digest of the protocol: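 Pithed rat gastrocnemius preparation: adult male Charles River rats (385–400 g), ether anesthesia, tracheotomy, pithed, artificially respired, bilaterally vagotomized. Tubocurarine chloride 0.075 mg/kg iv given for neuromuscular blockade, isolating direct muscle action. Compounds in tetrahydro-2-furanmethanol or DMSO, given iv as sequential 0.83, 2.5, 8.3, 25 mg/kg doses. Percent twitch tension inhibition read after the cumulative dose.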

A further assay has as its system Mus musculus. In words: Highest tolerated dose (p.o.) in mice. In kind it is functional. The procedure, abridged:
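Mice dosed orally with suspensions in 0.5% methylcellulose 4000 at 50, 200, 400 and 800 mg/kg. Muscle relaxation scored over a 2.0-h observation period on a 0 (none) to 4 (severe) scale. Acute toxicity followed for 72 h after dosing; highest tolerated oral dose given in mg/kg.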

One may read the Inhibition as the drop in the measured response relative to a control, in per cent. For `O=C1CN(/N=C/c2ncc(-c3ccc(Cl)cc3)o2)C(=O)N1`, in the assay with Rattus norvegicus, the Inhibition was -80%. Besides, the HTD in the assay on Mus musculus was more than 800 mg/kg.
In the case of `O=C1CN(/N=C/c2ncc(-c3ccc(Br)cc3)o2)C(=O)N1` [AZUMOLENE], the Inhibition in the assay with Rattus norvegicus was -82%. The compound also showed an HTD with Mus musculus of more than 800 mg/kg.
Turning to `O=C1CN(/N=C/c2ncc(-c3ccccc3)o2)C(=O)N1`, in the assay on Rattus norvegicus, the Inhibition is -41%. Moreover, in the assay on Mus musculus, the HTD is more than 800 mg/kg.
For `COc1ccc(-c2cnc(/C=N/N3CC(=O)NC3=O)o2)cc1`, the Inhibition in the assay with Rattus norvegicus is reported as -47%. In the assay on Mus musculus, the HTD was more than 800 mg/kg.
For `O=C1CN(/N=C/c2ncc(-c3ccc([N+](=O)[O-])cc3)o2)C(=O)[N-]1.[Na+]`, in the assay with Rattus norvegicus, the Inhibition is reported as -84%. The HTD in the assay on Mus musculus was more than 800 mg/kg.
As usually defined, the inhibition in vivo is the drop in the measured response relative to a control, in per cent. Regarding `O=C1CN(/N=C/c2ncc(-c3cccc(Cl)c3)o2)C(=O)[N-]1.[Na+]`, the inhibition in vivo at 36.6 mg/kg in the assay on Rattus norvegicus was -42%. The compound further registered an HTD in the assay on Mus musculus of 400 mg/kg.
On to `O=C1CN(/N=C/c2ncc(-c3cccc(C(F)(F)F)c3)o2)C(=O)N1`, for which the Inhibition in the assay with Rattus norvegicus is given as -56%. The HTD in the assay with Mus musculus was found to be 400 mg/kg.
With `O=C1CN(/N=C/c2ncc(-c3ccc(Cl)c(Cl)c3)o2)C(=O)N1`, the Inhibition in the assay with Rattus norvegicus is -82%. The HTD with Mus musculus was more than 800 mg/kg.
With `O=C1CN(/N=C/c2ncc(-c3ccccc3[N+](=O)[O-])o2)C(=O)N1`, in the assay with Rattus norvegicus, the inhibition in vivo at 36.6 mg/kg came out at 0%. Moreover, the HTD in the assay on Mus musculus is more than 800 mg/kg.
As for `O=C1CN(/N=C/c2ncc(-c3ccc(F)cc3)o2)C(=O)N1`, the Inhibition in the assay with Rattus norvegicus is -70%. This compound also displayed an HTD in the assay with Mus musculus of more than 800 mg/kg.
As for `O=C1CN(/N=C/c2ccc(-c3ccc([N+](=O)[O-])cc3)o2)C(=O)[N-]1.[Na+]` [DANTROLENE SODIUM], the inhibition in vivo at 36.6 mg/kg in the assay on Rattus norvegicus was -80%. In the assay on Mus musculus, this compound gave an HTD of more than 400 mg/kg.
Turning to `COc1ccc(-c2cnc(/C=N/N3CC(=O)[N-]C3=O)o2)cc1.[Na+]`, the Inhibition in the assay with Rattus norvegicus was -58%. In the assay on Mus musculus, this compound came in with an HTD of more than 800 mg/kg.
In the case of `O=C1CN(/N=C/c2ncc(-c3ccc(Cl)cc3)o2)C(=O)[N-]1.[Na+]`, in the assay on Rattus norvegicus, the Inhibition is -81%. In addition, the HTD in the assay on Mus musculus stood at 400 mg/kg.
On to `O=C1CN(/N=C/c2ncc(-c3ccccc3)o2)C(=O)[N-]1.[Na+]`, for which, in the assay on Rattus norvegicus, the Inhibition is given as -49%. For the same compound, in the assay on Mus musculus, the HTD was determined as 200 mg/kg.
Turning to `O=C1CN(/N=C/c2ncc(-c3ccc(Cl)c(Cl)c3)o2)C(=O)[N-]1.[Na+]`, the Inhibition with Rattus norvegicus was -71%. For the same compound, in the assay on Mus musculus, the HTD is more than 800 mg/kg.
With `Cc1ccc(-c2cnc(/C=N/N3CC(=O)[N-]C3=O)o2)cc1.[Na+]`, the Inhibition in the assay on Rattus norvegicus is on record as -62%. The compound also registered an HTD in the assay on Mus musculus of more than 800 mg/kg.
The matching figures for `O=C1CN(/N=C/c2ncc(-c3ccc(F)cc3)o2)C(=O)[N-]1.[Na+]`: -75% and 400 mg/kg.
The like results for `O=C1CN(/N=C/c2ncc(-c3ccc(Br)cc3)o2)C(=O)[N-]1.[Na+]` [AZUMOLENE SODIUM] were, in that order, -83% and 400 mg/kg.
For the compound `Cc1ccc(-c2cnc(/C=N/N3CC(=O)NC3=O)o2)cc1`, in the assay with Rattus norvegicus, the Inhibition is -65%. Further, the HTD in the assay with Mus musculus is more than 800 mg/kg.
As for `O=C1CN(/N=C/c2ncc(-c3cccc(C(F)(F)F)c3)o2)C(=O)[N-]1.[Na+]`, the Inhibition with Rattus norvegicus was -69%. In the assay with Mus musculus, this compound returned an HTD of 50 mg/kg.
`O=C1CN(/N=C/c2ncc(-c3ccc([N+](=O)[O-])cc3)o2)C(=O)N1`: in the assay on Rattus norvegicus, the Inhibition is reported as -86%. This compound displayed an HTD with Mus musculus of more than 800 mg/kg.
